{"data": "Measurements pooled from the literature", "effect on": "cell growth or viability", "note": "Protocols differ between the studies behind these lines."}
{"SMILES": "NC(=O)C1CCCN1C(=O)Nc1ccccc1/N=c1\\cc(-c2ccc3c(c2)OCCO3)oc2cc(F)ccc12 (stereo not drawn)", "cell line": "MCF7", "method": "CCK-8", "concentration": "1 µM", "endpoint": "inhibition", "value": "7.19%"}
{"SMILES": "O=C(Nc1ccc(Cl)cc1)Nc1cccc(-c2cn(Cc3ccc(Cl)cc3)nn2)c1", "cell line": "MCF7", "method": "CCK-8", "concentration": "50 µM", "time": "48 h", "endpoint": "viability", "value": "104%"}
{"SMILES": "O=C(Nc1ccccc1/N=c1\\cc(-c2ccc3c(c2)OCO3)oc2ccccc12)N1CCOCC1", "cell line": "MCF7", "method": "CCK-8", "concentration": "1 µM", "endpoint": "inhibition", "value": "12.9%"}
{"SMILES": "O=C(C[C@@H](C(F)F)n1ccc(F)n1)N1CCC(O)(Cn2cnc3c(cnn3-c3ccc(F)cc3)c2=O)CC1", "cell line": "CAPAN-1", "method": "SRB", "concentration": "27.43 nM", "time": "5 days", "endpoint": "viability", "value": "66.3%"}
{"SMILES": "COc1ccc(NC(=O)NCc2cn(Cc3ccc(C)cc3)nn2)cc1", "cell line": "MCF7", "method": "CCK-8", "concentration": "50 µM", "time": "72 h", "endpoint": "viability", "value": "101%"}
{"SMILES": "O=C(Nc1ccc(Cl)cc1)Nc1ccc(-c2cn(Cc3cccc(Cl)c3)nn2)cc1", "cell line": "MCF7", "method": "CCK-8", "concentration": "50 µM", "time": "72 h", "endpoint": "viability", "value": "98.2%"}
{"SMILES": "Cc1n[nH]c2ccc3nc(-c4ccc(C(=O)NCCN(C)C)cc4F)c4c(c3c12)CCCC4", "cell line": "NOMO-1", "time": "72 h", "endpoint": "GI50", "value": "0.292 µM"}
{"SMILES": "CNCCC(=O)Nc1ccccc1/N=c1\\cc(-c2ccc3nc(N)oc3c2)oc2ccccc12", "cell line": "MCF7", "method": "CCK-8", "concentration": "1 µM", "endpoint": "inhibition", "value": "31.9%"}
{"SMILES": "O=C(NCc1cn(Cc2ccc(Br)cc2)nn1)Nc1ccc(Cl)cc1", "cell line": "MCF7", "method": "CCK-8", "concentration": "50 µM", "time": "72 h", "endpoint": "viability", "value": "91.2%"}
{"SMILES": "Cc1n[nH]c2ccc3nc(-c4ccc(C(=O)NCCN(C)C)cc4)c4c(c3c12)CCCCC4", "cell line": "NOMO-1", "time": "72 h", "endpoint": "GI50", "value": "3.08 µM"}
{"SMILES": "COc1ccc2/c(=N/c3ccccc3NC(=O)[C@@H](N)C(C)(C)C)cc(-c3ccc4c(c3)OCO4)oc2c1", "cell line": "MCF7", "method": "CCK-8", "concentration": "1 µM", "endpoint": "inhibition", "value": "14.2%"}
{"SMILES": "O=C(Nc1ccc(Cl)cc1)Nc1cccc(-c2cn(Cc3cccc(Cl)c3)nn2)c1", "cell line": "MCF7", "method": "CCK-8", "concentration": "50 µM", "time": "48 h", "endpoint": "viability", "value": "92.3%"}
{"SMILES": "Cc1n[nH]c2ccc3nc(-c4ccc(C(=O)NCCN(C)C)cc4F)c4c(c3c12)CCCCC4", "cell line": "NOMO-1", "time": "72 h", "endpoint": "GI50", "value": "2.73 µM"}
{"SMILES": "CC(C)(C)[C@H](N)C(=O)Nc1ccccc1/N=c1\\cc(-c2ccc3c(c2)OCO3)oc2ccccc12", "cell line": "MCF7", "method": "CCK-8", "concentration": "1 µM", "endpoint": "inhibition", "value": "21.3%"}
{"SMILES": "COc1ccc(NC(=O)Nc2ccc(-c3cn(Cc4ccc(Br)cc4)nn3)cc2)cc1", "cell line": "MCF7", "method": "CCK-8", "concentration": "50 µM", "time": "48 h", "endpoint": "viability", "value": "98.4%"}
{"SMILES": "O=C(Nc1ccc(Cl)cc1)Nc1ccc(-c2cn(Cc3ccc(Cl)cc3)nn2)cc1", "cell line": "MCF7", "method": "CCK-8", "concentration": "50 µM", "time": "48 h", "endpoint": "viability", "value": "94.6%"}
{"SMILES": "COc1ccc(NC(=O)Nc2ccc(-c3cn(Cc4ccc(Cl)cc4)nn3)cc2)cc1", "cell line": "MCF7", "method": "CCK-8", "concentration": "50 µM", "time": "72 h", "endpoint": "viability", "value": "99%"}
{"SMILES": "CN(C)CCNC(=O)c1ccc(-c2nc3ccc4[nH]ncc4c3c3c2CCCCC3)c(F)c1", "cell line": "NOMO-1", "time": "72 h", "endpoint": "GI50", "value": "1.33 µM"}
{"SMILES": "Cc1ccccc1Cn1cc(-c2cccc(NC(=O)Nc3ccc(F)cc3)c2)nn1", "cell line": "MCF7", "method": "CCK-8", "concentration": "50 µM", "time": "72 h", "endpoint": "viability", "value": "58.8%"}
{"SMILES": "O=C(Nc1ccc(-c2cn(Cc3ccc(Cl)cc3)nn2)cc1)Nc1ccccc1Br", "cell line": "MCF7", "method": "CCK-8", "concentration": "50 µM", "time": "48 h", "endpoint": "viability", "value": "99.3%"}
{"SMILES": "C[C@H](N)C(=O)Nc1ccccc1/N=c1\\cc(-c2ccc3c(c2)OCCO3)oc2cc(F)ccc12", "cell line": "MCF7", "method": "CCK-8", "concentration": "1 µM", "endpoint": "inhibition", "value": "3.33%"}
{"SMILES": "O=C(Nc1ccc(Cl)cc1)Nc1cccc(-c2cn(Cc3cccc(Br)c3)nn2)c1", "cell line": "MCF7", "method": "CCK-8", "concentration": "50 µM", "time": "72 h", "endpoint": "viability", "value": "72.8%"}
{"SMILES": "Cc1n[nH]c2ccc3nc(-c4ccc(C(=O)NCCN(C)C)cc4)c4c(c3c12)CCCC4", "cell line": "NOMO-1", "time": "72 h", "endpoint": "GI50", "value": "1.05 µM"}
{"SMILES": "COc1ccc2/c(=N/c3ccccc3NC(=O)[C@@H](N)CO)cc(-c3ccc4c(c3)OCCO4)oc2c1", "cell line": "MCF7", "method": "CCK-8", "concentration": "1 µM", "endpoint": "inhibition", "value": "8.55%"}
{"SMILES": "COc1ccc(NC(=O)Nc2ccc(-c3cn(Cc4cccc(Cl)c4)nn3)cc2)cc1", "cell line": "MCF7", "method": "CCK-8", "concentration": "50 µM", "time": "72 h", "endpoint": "viability", "value": "98.2%"}
{"SMILES": "O=C(Nc1ccccc1/N=c1\\cc(-c2ccc3c(c2)OCCO3)oc2cc(F)ccc12)N1CCOCC1", "cell line": "MCF7", "method": "CCK-8", "concentration": "1 µM", "endpoint": "inhibition", "value": "16.7%"}
{"SMILES": "COc1ccc(NC(=O)NCc2cn(Cc3ccccc3C)nn2)cc1", "cell line": "MCF7", "method": "CCK-8", "concentration": "50 µM", "time": "48 h", "endpoint": "viability", "value": "96.3%"}
